# Results reported in ChEMBL document CHEMBL3243957, “Synthesis and screening of 8-(4'-thiazolyl)purines” (J Med Chem, 1978).
# Activity calls are given as the source filed them. The calls are words filed in the database; no cut-off is given here.
# Legend:
# Mus musculus [1] = assay: Antitumor activity against mouse S180J cells allografted in CD-1 mouse assessed as tumor regression at 30 mg/kg, ip administered six times in consecutive days starting a day after tumor cell inoculation measured 42 days after start of drug treatment; assay type: functional, organism-based; set-up: dose 30 mg/kg
# Method in brief: (§1)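 Female CD-1 mice, in groups of six, were inoculated with 7.5 × 10^5 tumor cells. Starting the day after inoculation, the agent was given ip as a carboxymethylcellulose suspension in saline, once daily for six consecutive days, at different dosages.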
# Human alphaherpesvirus 1 [2] = assay: Antiviral activity against HSV-1 infected in african green monkey Vero cells assessed as inhibition of viral replication at 100 ug/ml (reference value: 2.7 x 10^5 PFU/ml); assay type: functional
# Human alphaherpesvirus 1 [3] = assay: Antiviral activity against HSV-1 infected in african green monkey Vero cells assessed as inhibition of viral replication at 10 ug/ml (reference value: 2.7 x 10^5 PFU/ml); assay type: functional
# Human alphaherpesvirus 1 [4] = assay: Antiviral activity against HSV-1 infected in african green monkey Vero cells assessed as inhibition of viral replication at 1 ug/ml (reference value: 2.7 x 10^5 PFU/ml); assay type: functional
# Lymphocyte [5] = assay: Immunopotentiation activity in human lymphocytes assessed as increase in cell proliferation at 1 to 100 ug/ml by [3H]thymidine incorporation assay in presence of mitogen phytohemagglutinin; assay type: functional, cell-based
# Method in brief: (§2)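 Lymphocytes were cultured with compound at 1, 10 and 100 µg/mL, with or without a suboptimal concentration of the lectin mitogen phytohemagglutinin. Proliferation was read as tritiated thymidine incorporation.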
# Lymphocyte [6] = assay: Immunopotentiation activity in human lymphocytes assessed as increase in cell proliferation at 1 to 100 ug/ml by [3H]thymidine incorporation assay in absence of mitogen phytohemagglutinin; assay type: functional, cell-based; method in brief: as §2
# Mus musculus [7] = assay: Antitumor activity against mouse S180J cells allografted in CD-1 mouse assessed as tumor regression at 10 to 100 mg/kg, ip administered six times in consecutive days starting day after tumor cell inoculation measured 42 days after start of drug treatment; assay type: functional, organism-based; method in brief: as §1
# Lymphocyte [8] = assay: Inhibition of phytohemagglutinin-induced human lymphocytes proliferation at 100 ug/ml by [3H]thymidine incorporation assay; assay type: functional, cell-based; method in brief: as §2
# Mus musculus [9] = assay: Antitumor activity against mouse S180J cells allografted in CD-1 mouse assessed as tumor regression at 100 mg/kg, ip administered six times in consecutive days starting a day after tumor cell inoculation measured 42 days after start of drug treatment; assay type: functional, organism-based; set-up: dose 100 mg/kg; method in brief: as §1
# Human alphaherpesvirus 1 [10] = assay: Antiviral activity against HSV-1 infected in african green monkey Vero cells assessed as inhibition of viral replication at 100 ug/ml (reference value: 1.2 x 10^6 PFU/ml); assay type: functional
# Human alphaherpesvirus 1 [11] = assay: Antiviral activity against HSV-1 infected in african green monkey Vero cells assessed as inhibition of viral replication at 10 ug/ml (reference value: 1.2 x 10^6 PFU/ml); assay type: functional
# Human alphaherpesvirus 1 [12] = assay: Antiviral activity against HSV-1 infected in african green monkey Vero cells assessed as inhibition of viral replication at 1 ug/ml (reference value: 1.2 x 10^6 PFU/ml); assay type: functional
# Mus musculus [13] = assay: Antitumor activity against mouse S180J cells allografted in ip dosed CD-1 mouse assessed as tumor regression administered six times in consecutive days starting a day after tumor cell inoculation measured 42 days after start of drug treatment; assay type: functional, organism-based; method in brief: as §1
# Mus musculus [14] = assay: Antitumor activity against mouse S180J cells allografted in CD-1 mouse assessed as tumor regression at 32 mg/kg, ip administered six times in consecutive days starting a day after tumor cell inoculation measured 42 days after start of drug treatment; assay type: functional, organism-based; set-up: dose 32 mg/kg; method in brief: as §1
# Mus musculus [15] = assay: Antitumor activity against mouse S180J cells allografted in CD-1 mouse assessed as tumor regression at 16 mg/kg, ip administered six times in consecutive days starting a day after tumor cell inoculation measured 42 days after start of drug treatment; assay type: functional, organism-based; set-up: dose 16 mg/kg; method in brief: as §1
# Mus musculus [16] = assay: Antitumor activity against mouse S180J cells allografted in CD-1 mouse assessed as tumor regression at 4 mg/kg, ip administered six times in consecutive days starting a day after tumor cell inoculation measured 42 days after start of drug treatment; assay type: functional, organism-based; set-up: dose 4 mg/kg; method in brief: as §1
# Mus musculus [17] = assay: Antitumor activity against mouse S180J cells allografted in CD-1 mouse assessed as tumor regression at 1 mg/kg, ip administered six times in consecutive days starting a day after tumor cell inoculation measured 42 days after start of drug treatment; assay type: functional, organism-based; set-up: dose 1 mg/kg; method in brief: as §1
# Mus musculus [18] = assay: Antitumor activity against AKR mouse leukemia assessed as increase in survival time at 0.2 to 20 mg/kg, ip; assay type: functional, organism-based
# Method in brief: (§3)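 AKR leukemia-bearing mice were dosed at 0.2, 2.0 and 20 mg/kg, each given by intraperitoneal, oral or subcutaneous routes. The read-out was increase in survival time.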
# Mus musculus [19] = assay: Antitumor activity against AKR mouse leukemia assessed as increase in survival time at 0.2 to 20 mg/kg, po; assay type: functional, organism-based; method in brief: as §3
# Mus musculus [20] = assay: Antitumor activity against AKR mouse leukemia assessed as increase in survival time at 0.2 to 20 mg/kg, sc; assay type: functional, organism-based; method in brief: as §3
# L1210 = assay: Antitumor activity against mouse L1210 cells allografted in mouse assessed as increase in host survival time at 125 mg/kg administered qd for 6 days relative to control; assay type: functional
# Method in brief: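 L1210 mouse leukemia in mice, dosed daily (qd) over a 1 to 125 mg/kg range. Read-out was survival time of treated versus control mice, given as % T/C. Procedure follows previously described methods.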
# Mus musculus [21] = assay: Toxicity in mouse L1210 cells allografted mouse up to 500 mg/kg administered qd for 5 days; assay type: organism-based; set-up: dose 500 mg/kg; conditions: in vivo, 120 h
compound,measurement,setting,value
Nc1ncnc2[nH]c(-c3cscn3)nc12,inhibition,Mus musculus [1],inactive
same,PFU/ml,Human alphaherpesvirus 1 [2],920000
same,PFU/ml,Human alphaherpesvirus 1 [3],850000
same,PFU/ml,Human alphaherpesvirus 1 [4],320000
same,Activity,Lymphocyte [5],inactive
same,Activity,Lymphocyte [6],inactive
same,inhibition,Mus musculus [7],inactive
same,inhibition,Lymphocyte [8],Active
Nc1nc(S)c2nc(-c3cscn3)[nH]c2n1,inhibition,Mus musculus [1],inactive
same,inhibition,Mus musculus [9],inactive
same,PFU/ml,Human alphaherpesvirus 1 [10],820000
same,PFU/ml,Human alphaherpesvirus 1 [11],5300000
same,PFU/ml,Human alphaherpesvirus 1 [12],3500000
same,Activity,Lymphocyte [5],inactive
same,Activity,Lymphocyte [6],inactive
same,inhibition,Mus musculus [13],Active
same,inhibition,Lymphocyte [8],Active
Clc1ncnc2[nH]c(-c3cscn3)nc12,PFU/ml,Human alphaherpesvirus 1 [10],2200000
same,PFU/ml,Human alphaherpesvirus 1 [11],2500000
same,PFU/ml,Human alphaherpesvirus 1 [12],4000000
same,Activity,Lymphocyte [5],inactive
same,Activity,Lymphocyte [6],inactive
same,inhibition,Lymphocyte [8],Active
Oc1ncnc2[nH]c(-c3cscn3)nc12,Activity,Lymphocyte [5],inactive
same,Activity,Lymphocyte [6],inactive
same,inhibition,Lymphocyte [8],Active
c1ncc2nc(-c3cscn3)[nH]c2n1,Activity,Lymphocyte [5],inactive
same,Activity,Lymphocyte [6],inactive
same,inhibition,Mus musculus [7],inactive
same,inhibition,Lymphocyte [8],Active
Sc1ncnc2[nH]c(-c3cscn3)nc12,inhibition,Mus musculus [14],inactive
same,inhibition,Mus musculus [15],inactive
same,inhibition,Mus musculus [16],inactive
same,inhibition,Mus musculus [17],inactive
same,Activity,Mus musculus [18],inactive
same,Activity,Mus musculus [19],inactive
same,Activity,Mus musculus [20],inactive
same,Activity,Lymphocyte [5],inactive
same,Activity,Lymphocyte [6],inactive
same,inhibition,Mus musculus [13],Active
same,inhibition,Lymphocyte [8],Active
ONc1ncnc2[nH]c(-c3cscn3)nc12,T/C,L1210,129%
same,Activity,Mus musculus [21],Non-toxic
